Assays:
[1] = molecular target: Integrin alpha-IIb/beta-3 (Homo sapiens, UniProt P05106+P08514); experiment: Displacement of biotinylated fibrinogen from human alpha2b-beta3 receptor after 2 hrs by chemiluminescence assay; format: protein-complex assay
Integrin alpha-V/beta-3 = Integrin alpha-V/beta-3 (Homo sapiens, UniProt P05106+P06756); experiment: Displacement of biotinylated fibrinogen from human […] receptor after 2 hrs by chemiluminescence assay; format: protein-complex assay
Coagulation factor X = Coagulation factor X (Homo sapiens, UniProt P00742); experiment: Inhibition of factor 10a using S-2222 as substrate preincubated for 15 mins prior substrate addition measured for every 10 secs by spectrophotometry
Chain of Coagulation factor X (P00742 41-179 limits assumed): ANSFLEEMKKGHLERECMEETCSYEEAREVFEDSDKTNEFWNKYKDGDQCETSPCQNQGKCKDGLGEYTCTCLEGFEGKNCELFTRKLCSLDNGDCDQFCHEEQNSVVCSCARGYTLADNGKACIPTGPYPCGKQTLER
Chain of Coagulation factor X (P00742 235-488 limits assumed): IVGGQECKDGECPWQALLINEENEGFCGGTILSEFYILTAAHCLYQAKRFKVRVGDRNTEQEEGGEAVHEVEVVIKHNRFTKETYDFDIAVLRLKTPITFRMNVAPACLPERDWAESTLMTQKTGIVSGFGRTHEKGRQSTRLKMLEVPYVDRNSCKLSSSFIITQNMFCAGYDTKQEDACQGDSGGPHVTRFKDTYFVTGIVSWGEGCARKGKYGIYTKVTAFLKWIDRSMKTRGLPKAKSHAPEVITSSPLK
Summary of the method: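 Amidolytic chromogenic assay. Factor Xa at 1 mBAEEE/mL final with S-2222 at […] final. Inhibitor at three concentrations, diluted from 10 mmol/L DMSO stock, preincubated with enzyme in HBSA buffer for 15 min at 25 °C. A405 read every 10 s. Run in triplicate. Ki by Cheng–Prusoff from initial linear rates, averaged over concentration combinations.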

Prothrombin = Prothrombin (Homo sapiens, UniProt P00734)
[2] = Selectivity ratio of Ki for factor 10a to Ki for thrombin
Summary of the method: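 Factor Xa at 1 mBAEEE/mL with S-2222 at 100 and 200; thrombin at 0.5 NIH E/mL with S-2238 at […]. Triplicates, three inhibitor concentrations.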

[3] = Selectivity ratio of Ki for trypsin to Ki for thrombin
Summary of the method: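 Trypsin at 0.5 nkat/mL with S-2222 at 50 and 100; thrombin at 0.5 NIH E/mL with S-2238 at […]. Triplicates, three inhibitor concentrations.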

Chain of Integrin alpha-V/beta-3 (P05106 27-788 limits assumed): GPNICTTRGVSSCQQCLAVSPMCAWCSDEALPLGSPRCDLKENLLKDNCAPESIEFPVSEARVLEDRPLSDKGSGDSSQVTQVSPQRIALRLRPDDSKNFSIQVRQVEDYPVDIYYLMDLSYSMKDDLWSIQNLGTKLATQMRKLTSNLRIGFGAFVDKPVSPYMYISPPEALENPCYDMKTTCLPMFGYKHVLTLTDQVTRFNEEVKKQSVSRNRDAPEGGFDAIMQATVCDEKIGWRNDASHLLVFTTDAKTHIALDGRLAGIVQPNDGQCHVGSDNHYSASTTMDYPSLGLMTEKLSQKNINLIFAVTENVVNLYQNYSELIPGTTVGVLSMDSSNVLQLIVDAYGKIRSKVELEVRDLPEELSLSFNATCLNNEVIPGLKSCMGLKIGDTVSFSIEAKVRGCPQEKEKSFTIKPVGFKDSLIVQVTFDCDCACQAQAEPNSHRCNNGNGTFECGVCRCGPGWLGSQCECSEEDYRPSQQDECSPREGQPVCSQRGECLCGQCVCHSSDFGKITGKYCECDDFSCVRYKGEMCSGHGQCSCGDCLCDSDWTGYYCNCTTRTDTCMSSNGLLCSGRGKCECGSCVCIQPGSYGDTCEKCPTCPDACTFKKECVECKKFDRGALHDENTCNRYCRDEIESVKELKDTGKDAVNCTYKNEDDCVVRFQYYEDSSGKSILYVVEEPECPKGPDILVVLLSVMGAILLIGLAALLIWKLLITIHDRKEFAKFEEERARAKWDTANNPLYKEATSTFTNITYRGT
Chain of Integrin alpha-V/beta-3 (P06756 31-889 limits assumed): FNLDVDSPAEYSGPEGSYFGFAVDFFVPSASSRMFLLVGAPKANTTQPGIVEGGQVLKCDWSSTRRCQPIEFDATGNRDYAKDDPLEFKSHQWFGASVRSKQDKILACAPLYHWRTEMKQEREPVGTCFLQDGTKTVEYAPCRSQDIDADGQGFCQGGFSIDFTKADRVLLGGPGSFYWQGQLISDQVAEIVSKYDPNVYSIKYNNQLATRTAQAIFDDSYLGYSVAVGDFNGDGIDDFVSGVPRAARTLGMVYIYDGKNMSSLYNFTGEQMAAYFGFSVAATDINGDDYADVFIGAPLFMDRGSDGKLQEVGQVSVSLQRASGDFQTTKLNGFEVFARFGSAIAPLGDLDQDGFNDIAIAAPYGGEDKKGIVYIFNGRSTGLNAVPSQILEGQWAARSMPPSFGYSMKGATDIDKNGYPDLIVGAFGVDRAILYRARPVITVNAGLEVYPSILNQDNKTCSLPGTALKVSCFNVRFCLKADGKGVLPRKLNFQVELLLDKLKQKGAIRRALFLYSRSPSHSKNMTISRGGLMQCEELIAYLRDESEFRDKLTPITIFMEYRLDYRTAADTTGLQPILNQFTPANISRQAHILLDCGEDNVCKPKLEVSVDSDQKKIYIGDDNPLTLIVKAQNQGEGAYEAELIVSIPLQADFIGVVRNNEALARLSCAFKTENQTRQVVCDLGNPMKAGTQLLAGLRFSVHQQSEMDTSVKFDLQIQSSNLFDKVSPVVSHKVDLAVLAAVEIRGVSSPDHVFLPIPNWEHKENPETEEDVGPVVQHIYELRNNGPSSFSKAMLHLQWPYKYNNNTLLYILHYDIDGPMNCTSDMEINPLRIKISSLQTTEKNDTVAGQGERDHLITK
Chain of Integrin alpha-V/beta-3 (P06756 891-1048 limits assumed): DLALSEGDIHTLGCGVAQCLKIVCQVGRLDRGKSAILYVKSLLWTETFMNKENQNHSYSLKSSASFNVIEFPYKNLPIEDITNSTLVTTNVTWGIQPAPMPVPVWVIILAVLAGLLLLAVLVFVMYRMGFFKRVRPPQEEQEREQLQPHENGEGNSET
Chain of Integrin alpha-IIb/beta-3 (P05106 27-788 limits assumed): as the sequence (P05106 27-788 limits assumed) above
Chain of Integrin alpha-IIb/beta-3 (P08514 32-887 limits assumed): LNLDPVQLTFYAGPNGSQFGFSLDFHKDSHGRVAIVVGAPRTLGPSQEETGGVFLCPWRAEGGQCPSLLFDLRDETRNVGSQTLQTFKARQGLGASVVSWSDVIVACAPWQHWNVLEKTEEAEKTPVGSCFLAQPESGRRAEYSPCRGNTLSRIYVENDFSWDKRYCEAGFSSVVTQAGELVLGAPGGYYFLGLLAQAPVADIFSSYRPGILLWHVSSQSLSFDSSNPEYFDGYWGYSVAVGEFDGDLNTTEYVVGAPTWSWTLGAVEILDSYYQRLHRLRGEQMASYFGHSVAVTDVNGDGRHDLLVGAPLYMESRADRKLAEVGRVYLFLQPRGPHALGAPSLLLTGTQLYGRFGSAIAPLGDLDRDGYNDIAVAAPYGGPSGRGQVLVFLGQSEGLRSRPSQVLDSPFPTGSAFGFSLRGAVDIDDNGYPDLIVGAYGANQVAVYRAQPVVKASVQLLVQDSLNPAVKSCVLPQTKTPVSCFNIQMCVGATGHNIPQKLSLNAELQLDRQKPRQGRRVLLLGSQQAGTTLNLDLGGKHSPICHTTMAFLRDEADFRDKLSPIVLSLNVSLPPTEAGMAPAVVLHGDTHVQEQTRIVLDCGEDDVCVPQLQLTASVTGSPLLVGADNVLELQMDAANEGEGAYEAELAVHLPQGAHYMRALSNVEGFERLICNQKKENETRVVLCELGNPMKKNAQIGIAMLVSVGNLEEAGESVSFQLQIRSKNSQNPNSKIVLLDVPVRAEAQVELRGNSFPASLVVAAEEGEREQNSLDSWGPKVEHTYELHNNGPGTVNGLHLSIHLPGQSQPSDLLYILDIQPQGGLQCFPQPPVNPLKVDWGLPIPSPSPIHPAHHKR
Chain of Integrin alpha-IIb/beta-3 (P08514 891-1039 limits assumed): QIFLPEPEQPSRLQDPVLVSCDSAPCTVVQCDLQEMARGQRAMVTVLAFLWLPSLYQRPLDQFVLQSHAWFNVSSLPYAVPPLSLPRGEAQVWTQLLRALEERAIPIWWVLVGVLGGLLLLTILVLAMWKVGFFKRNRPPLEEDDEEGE

Structure (SMILES) | IC50 [1] | IC50 (Integrin alpha-V/beta-3) | Ki (Coagulation factor X) | Ki (Prothrombin) | Ratio Ki [2] | Ratio Ki [3]
CCOC(=O)C(=O)N(Cc1ccc(F)c(F)c1)c1ccc2c(c1)OC(C)(COc1ccc(C(=N)N)cc1)CN2C (configuration not stated) | > 100 µM | > 100 µM | 1.6 µM | 0.028 µM | – | –
CCOC(=O)C(=O)N(Cc1cc(F)cc(F)c1)c1ccc2c(c1)N(C)CC(C)(COc1ccc(C(=N)N)cc1)O2 (configuration not stated) | > 100 µM | > 100 µM | 6 µM | – | – | –
CN1CC(C)(COc2ccc(C(=N)N)cc2)Oc2ccc(N(CC(=O)O)Cc3cc(F)cc(F)c3)cc21 (configuration not stated) | 2.5 µM | > 100 µM | 9.8 µM | 0.76 µM | – | –
CN1CC(C)(COc2ccc(C(=N)N)cc2)Oc2ccc(N(Cc3ccccc3)C(=O)C(=O)O)cc21 (configuration not stated) | 2.8 µM | > 100 µM | – | – | – | –
CN1CC(C)(COc2ccc(C(=N)N)cc2)Oc2ccc(N(Cc3cccc(F)c3)C(=O)C(=O)O)cc21 (configuration not stated) | 2.2 µM | > 100 µM | 18 µM | – | – | –
CN1CC(C)(COc2ccc(C(=N)N)cc2)Oc2cc(N(Cc3ccc(F)cc3)C(=O)C(=O)O)ccc21 (configuration not stated) | 34 µM | > 100 µM | 7.7 µM | – | – | –
CCOC(=O)CN(Cc1ccccc1)c1ccc2c(c1)N(C)CC(C)(COc1ccc(C(=N)N)cc1)O2 (configuration not stated) | 54 µM | > 100 µM | – | – | – | –
CCOC(=O)CN(Cc1cccc(F)c1)c1ccc2c(c1)OC(C)(COc1ccc(C(=N)N)cc1)CN2C (configuration not stated) | > 100 µM | > 100 µM | 1.2 µM | – | – | –
CCOC(=O)C(=O)N(Cc1ccc(F)cc1)c1ccc2c(c1)OC(C)(COc1ccc(C(=N)N)cc1)CN2C (configuration not stated) | > 100 µM | > 100 µM | 2.83 µM | 0.023 µM | – | –
CCOC(=O)C(=O)N(Cc1ccc(F)c(F)c1)c1ccc2c(c1)N(C)CC(C)(COc1ccc(C(=N)N)cc1)O2 (configuration not stated) | > 100 µM | > 100 µM | 4.7 µM | – | – | –
CN1CC(C)(COc2ccc(C(=N)N)cc2)Oc2ccc(N(CC(=O)O)Cc3ccc(F)cc3)cc21 (configuration not stated) | 2 µM | > 100 µM | 7.7 µM | 0.75 µM | – | –
CN1CC(C)(COc2ccc(C(=N)N)cc2)Oc2ccc(N(Cc3ccc(F)cc3)C(=O)C(=O)O)cc21 (configuration not stated) | 1.8 µM | > 100 µM | 16.3 µM | – | – | –
CN1CC(C)(COc2ccc(C(=N)N)cc2)Oc2cc(N(CC(=O)O)Cc3ccc(F)cc3)ccc21 (configuration not stated) | 49 µM | > 100 µM | 5.6 µM | 0.24 µM | – | –
CCOC(=O)C(=O)N(Cc1cc(F)cc(F)c1)c1ccc2c(c1)OC(C)(COc1ccc(C(=N)N)cc1)CN2C (configuration not stated) | > 100 µM | > 100 µM | 0.79 µM | 0.018 µM | – | –
CN1CC(C)(COc2ccc(C(=N)N)cc2)Oc2ccc(N(CC(=O)O)Cc3ccc(F)c(F)c3)cc21 (configuration not stated) | 1.1 µM | > 100 µM | 6.5 µM | 0.33 µM | 20 | 1.7
CN1CC(C)(COc2ccc(C(=N)N)cc2)Oc2cc(N(CC(=O)O)Cc3ccc(F)c(F)c3)ccc21 (configuration not stated) | 80 µM | > 100 µM | 4.4 µM | 0.81 µM | 5.4 | 1.6
CN1CC(C)(COc2ccc(C(=N)N)cc2)Oc2cc(N(Cc3cc(F)cc(F)c3)C(=O)C(=O)O)ccc21 (configuration not stated) | 31 µM | > 100 µM | 1.6 µM | – | – | –
CCOC(=O)CN(Cc1ccccc1)c1ccc2c(c1)OC(C)(COc1ccc(C(=N)N)cc1)CN2C (configuration not stated) | 28 µM | > 100 µM | – | 0.32 µM | – | –
CCOC(=O)C(=O)N(Cc1cccc(F)c1)c1ccc2c(c1)N(C)CC(C)(COc1ccc(C(=N)N)cc1)O2 (configuration not stated) | > 100 µM | > 100 µM | 4.9 µM | – | – | –

Structure (SMILES) | IC50 [1] | IC50 (Integrin alpha-V/beta-3) | Ki (Coagulation factor X) | Ki (Prothrombin) | Ratio Ki [2] | Ratio Ki [3]
CN1CC(C)(COc2ccc(C(=N)N)cc2)Oc2cc(N(Cc3cccc(F)c3)C(=O)C(=O)O)ccc21 (configuration not stated) | 33 µM | > 100 µM | 4.1 µM | – | – | –
CN1CC(C)(COc2ccc(C(=N)N)cc2)Oc2ccc(N(CC(=O)O)Cc3cccc(F)c3)cc21 (configuration not stated) | 1.5 µM | > 100 µM | 7.6 µM | 0.67 µM | – | –
CN1CC(C)(COc2ccc(C(=N)N)cc2)Oc2cc(N(Cc3ccccc3)C(=O)C(=O)O)ccc21 (configuration not stated) | 39 µM | > 100 µM | – | – | – | –
CCOC(=O)CN(Cc1cc(F)cc(F)c1)c1ccc2c(c1)N(C)CC(C)(COc1ccc(C(=N)N)cc1)O2 (configuration not stated) | > 100 µM | > 100 µM | 9.8 µM | – | – | –
CN1CC(C)(COc2ccc(C(=N)N)cc2)Oc2ccc(N(Cc3ccc(F)c(F)c3)C(=O)C(=O)O)cc21 (configuration not stated) | 2.5 µM | > 100 µM | 14 µM | – | – | –
CCOC(=O)CN(Cc1cc(F)cc(F)c1)c1ccc2c(c1)OC(C)(COc1ccc(C(=N)N)cc1)CN2C (configuration not stated) | > 100 µM | > 100 µM | 15 µM | – | – | –
CCOC(=O)CN(Cc1ccc(F)c(F)c1)c1ccc2c(c1)OC(C)(COc1ccc(C(=N)N)cc1)CN2C (configuration not stated) | > 100 µM | > 100 µM | 1.5 µM | – | – | –
CCOC(=O)C(=O)N(Cc1cccc(F)c1)c1ccc2c(c1)OC(C)(COc1ccc(C(=N)N)cc1)CN2C (configuration not stated) | > 100 µM | > 100 µM | 1.6 µM | 0.019 µM | – | –
CCOC(=O)CN(Cc1ccc(F)c(F)c1)c1ccc2c(c1)N(C)CC(C)(COc1ccc(C(=N)N)cc1)O2 (configuration not stated) | > 100 µM | > 100 µM | 8 µM | 0.83 µM | – | –
CN1CC(C)(COc2ccc(C(=N)N)cc2)Oc2ccc(N(Cc3cc(F)cc(F)c3)C(=O)C(=O)O)cc21 (configuration not stated) | 3.4 µM | > 100 µM | 14 µM | – | – | –
CCOC(=O)C(=O)N(Cc1ccccc1)c1ccc2c(c1)OC(C)(COc1ccc(C(=N)N)cc1)CN2C (configuration not stated) | 52 µM | > 100 µM | – | – | – | –
CN1CC(C)(COc2ccc(C(=N)N)cc2)Oc2cc(N(Cc3ccc(F)c(F)c3)C(=O)C(=O)O)ccc21 (configuration not stated) | 31 µM | > 100 µM | 3.6 µM | – | – | –
CCOC(=O)CN(Cc1ccc(F)cc1)c1ccc2c(c1)N(C)CC(C)(COc1ccc(C(=N)N)cc1)O2 (configuration not stated) | > 100 µM | > 100 µM | 6.66 µM | 0.72 µM | – | –
CCOC(=O)CN(Cc1ccc(F)cc1)c1ccc2c(c1)OC(C)(COc1ccc(C(=N)N)cc1)CN2C (configuration not stated) | > 100 µM | > 100 µM | 1.6 µM | 0.36 µM | – | –
CCOC(=O)CN(Cc1cccc(F)c1)c1ccc2c(c1)N(C)CC(C)(COc1ccc(C(=N)N)cc1)O2 (configuration not stated) | > 100 µM | > 100 µM | 6.8 µM | 0.8 µM | – | –
CN1CC(C)(COc2ccc(C(=N)N)cc2)Oc2cc(N(CC(=O)O)Cc3cccc(F)c3)ccc21 (configuration not stated) | 60 µM | > 100 µM | 6.6 µM | 0.32 µM | – | 5
CCOC(=O)C(=O)N(Cc1ccc(F)cc1)c1ccc2c(c1)N(C)CC(C)(COc1ccc(C(=N)N)cc1)O2 (configuration not stated) | > 10 µM | > 100 µM | 5.49 µM | – | – | –
CN1CC(C)(COc2ccc(C(=N)N)cc2)Oc2cc(N(CC(=O)O)Cc3cc(F)cc(F)c3)ccc21 (configuration not stated) | 45 µM | > 100 µM | 4 µM | 0.2 µM | 20 | 6.5
CCOC(=O)C(=O)N(Cc1ccccc1)c1ccc2c(c1)N(C)CC(C)(COc1ccc(C(=N)N)cc1)O2 (configuration not stated) | 49 µM | > 100 µM | – | – | – | –

Source: ChEMBL document CHEMBL1949509, “Fluorinated dual antithrombotic compounds based on 1,4-benzoxazine scaffold” (Eur J Med Chem, 2012)
